Measured values pooled from the literature.
Target: Calcium/calmodulin-dependent protein kinase kinase 1 (CAMKK1, Homo sapiens, UniProt Q8N5S9)

CC(=O)N1CCC(c2ccc(C(=O)NC(=N)N)cc2C(F)(F)F)CC1 — remaining binding (cell-free assay; competition with immobilised ligand; 1 µM): 100%
CN(C)c1nccc(-c2cnc3ncccn23)n1 — remaining binding (binding; 1 µM): 100%
O=C(c1ccc(Nc2ncc(Cl)c(-c3cc4ccccc4s3)n2)cc1)N1CCC(N2CCCC2)CC1 — remaining binding (binding; competition with immobilised ligand; 1 µM): 91%
CN(C)c1nccc(-c2cnn3ncccc23)n1 — remaining binding (binding; 1 µM): 78%
CNCc1ccccc1-c1csc([C@H](C)Nc2nc(C)nc3cc(OC)c(OC)cc23)c1 — remaining binding (cell-free assay; competition with immobilised ligand; 1 µM): 99%
N[C@@H]1CCN(c2nccc(-c3cnn4ncccc34)n2)C1 — remaining binding (binding; 1 µM): 100%
Cc1nc(C2CCN(C(=O)c3ccc(OC(F)(F)F)cc3N)CC2)c2ncc(N3CCN(C)CC3)cc2n1 — remaining binding (cell-free assay; competition with immobilised ligand; 1 µM): 100%
CC1CCCN1c1nccc(-c2cnn3ncccc23)n1 (stereo not shown) — remaining binding (binding; 1 µM): 100%
Cc1cnc(Nc2ccc(C(=O)N3CCC(N4CCCC4)CC3)cc2)nc1-c1cc2ccccc2s1 — remaining binding (binding; competition with immobilised ligand; 1 µM): 79%
CNC(=O)c1ccc(Nc2ncc(C(F)(F)F)c(NCc3nccnc3N(C)S(C)(=O)=O)n2)cc1 — remaining binding (cell-free assay; competition with immobilised ligand; 0.1 µM): 75%
C[C@@H]1CCN(c2nccc(-c3cnn4ncccc34)n2)C1 — remaining binding (binding; 1 µM): 87%
O=C(NCCCN1CCOCC1)c1ccc(Nc2ncc(Cl)c(-c3ccc(Cl)s3)n2)cc1 — remaining binding (binding; competition with immobilised ligand; 1 µM): 73%
O=C(NCC1CCOCC1)c1n[nH]cc1NC(=O)c1c(F)cccc1F — remaining binding (binding; competition with immobilised ligand; 1 µM): 88%
F[C@@H]1CCN(c2nccc(-c3cnn4ncccc34)n2)C1 — remaining binding (binding; 1 µM): 100%
Cc1cc(C)c(-n2ccn3nc(-c4cccnc4)cc23)cc1NC(=O)c1cc(C#N)cc(S(F)(F)(F)(F)F)c1 — remaining binding (cell-free assay; competition with immobilised ligand; 0.1 µM): 93.6%
COc1ncc2cc3ccccc3nc2c1C#N — remaining binding (cell-free assay; competition with immobilised ligand; 5 µM): 87%
CN(CCCC(F)(F)F)c1nccc(-c2cnn3ncccc23)n1 — remaining binding (binding; 1 µM): 100%
CNC(=O)[C@@H]1CC[C@@H](n2c(-c3ccc4cnccc4c3)nc3ccc(C(=O)NCc4cccc(C(N)=O)c4)cc32)C1 — remaining binding (binding; competition with immobilised ligand; 1 µM): 94%
CO[C@H]1CC[C@H](CNc2ccc(S(=O)(=O)NC(=O)c3ccc(N4CCN(CC5=C(c6ccc(Cl)cc6)CC(C)(C)CC5)CC4)cc3Oc3cnc4[nH]ccc4c3)cc2[N+](=O)[O-])CC1 — remaining binding (cell-free assay; competition with immobilised ligand; 1 µM): 83%
COc1cnc(Nc2cccc(S(N)(=O)=O)c2)nc1N1CCN(c2ccccc2)C(=O)C1 — remaining binding (binding; competition with immobilised ligand; 1 µM): 100%
CC(=O)Nc1c(C(C)=O)c(=O)n(C)c2nc(-c3ccc(Cl)cc3Cl)c(-c3ccc(Cl)cc3)cc12 — remaining binding (cell-free assay; competition with immobilised ligand; 1 µM): 100%
Nc1ncc2c(n1)-c1c([nH]c3ccc(C#CC4CC4)cc13)CCCC2 — remaining binding (binding; competition with immobilised ligand; 1 µM): 98%
